ChEMBL document CHEMBL4406880, “Design, synthesis, and bioactivity of dihydropyrimidine derivatives as kinesin spindle protein inhibitors” (Bioorg Med Chem, 2019)

How the values were obtained:
[1] = Inhibition of kinesin (unknown origin) assessed as reduction in ATPase activity using microtubule as substrate measured for 5 to mins; set-up: species or system Homo sapiens
MCF7 = assay: Antiproliferative activity against human MCF7 cells assessed as growth percentage incubated for 72 hrs by XTT assay; type: functional, cell-based; settings: MCF7, 72 h
HeLa = assay: Antiproliferative activity against human HeLa cells assessed as growth percentage incubated for 72 hrs by XTT assay; type: functional, cell-based
[2] = Growth inhibition of human HEK293 cells assessed as cell viability at 0.39 ug incubated for 48 hrs by MTT assay relative to control; type: cell-based; settings: read-out: Activity
[3] = Growth inhibition of human HEK293 cells assessed as cell viability at 1.56 ug incubated for 48 hrs by MTT assay relative to control; type: cell-based; settings: read-out: Activity
[4] = Growth inhibition of human HEK293 cells assessed as cell viability at 6.25 ug incubated for 48 hrs by MTT assay relative to control; type: cell-based; settings: read-out: Activity
[5] = Growth inhibition of human HEK293 cells assessed as cell viability at 25 ug incubated for 48 hrs by MTT assay relative to control; type: cell-based; settings: read-out: Activity
[6] = Growth inhibition of human HEK293 cells assessed as cell viability at 100 ug incubated for 48 hrs by MTT assay relative to control; type: cell-based; settings: read-out: Activity
SNB-75 [7] = assay: Cell cycle arrest in human SNB75 cells assessed as accumulation in G0/G1 phase at 2 uM incubated for 24 hrs by propidium iodide based flow cytometry (reference value: 55.62 %); type: functional
Summary of the method: (§1)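 SNB-75 cells were exposed to 2 µM for 24 h at 37 °C, 5% CO2, then washed with PBS and fixed in 70% ethanol on ice for 15 min. They were stained 1 h at room temperature with 50 µg/mL propidium iodide, 0.1 mg/mL RNase A and 0.05% Triton X-100. DNA content was read by flow cytometry to give the % of cells in pre-G1, G0/G1, S and G2/M.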

SNB-75 [8] = assay: Cell cycle arrest in human SNB75 cells assessed as accumulation in S phase at 2 uM incubated for 24 hrs by propidium iodide based flow cytometry (reference value: 33.92 %); type: functional; summary of the method: as §1
SNB-75 [9] = assay: Cell cycle arrest in human SNB75 cells assessed as accumulation in G2/M phase at 2 uM incubated for 24 hrs by propidium iodide based flow cytometry (reference value: 10.46 %); type: functional; summary of the method: as §1
SNB-75 [10] = assay: Cell cycle arrest in human SNB75 cells assessed as accumulation in preG1 phase at 2 uM incubated for 24 hrs by propidium iodide based flow cytometry (reference value: 1.85 %); type: functional; summary of the method: as §1
SNB-75 [11] = assay: Induction of apoptosis in human SNB75 cells assessed as early apoptotic cells at 2 uM incubated for 24 hrs by annexin V FITC and propidium iodide based flow cytometry (reference value: 0.82 %); type: functional
SNB-75 [12] = assay: Induction of apoptosis in human SNB75 cells assessed as late apoptotic cells at 2 uM incubated for 24 hrs by annexin V FITC and propidium iodide based flow cytometry (reference value: 0.59 %); type: functional
SNB-75 [13] = assay: Induction of apoptosis in human SNB75 cells assessed as necrosis at 2 uM incubated for 24 hrs by annexin V FITC and propidium iodide based flow cytometry (reference value: 0.44 %); type: functional
MDA-MB-435 [14] = assay: Induction of apoptosis in human MDA-MB-435 cells assessed as active caspase 3 level incubated for 2 hrs by ELISA (reference value: 1); type: functional
Summary of the method: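 Active caspase-3 was measured by human sandwich ELISA. Samples were incubated on the plate for 2 h at room temperature. This was followed by 1 h with detection antibody, 30 min with anti-rabbit IgG-HRP, and 30 min with chromogen, with all steps at room temperature. Absorbance was read at 450 nm, and levels were read from a standard curve.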

MDA-MB-435 [15] = assay: Induction of apoptosis in human MDA-MB-435 cells assessed as active caspase 9 level incubated for 2 hrs by ELISA (reference value: 1); type: functional
Summary of the method: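 Caspase-9 was measured by human ELISA on cell lysates, with samples in duplicate. Samples were incubated with detection antibody for 2 h at room temperature. This was followed by 1 h with anti-rabbit IgG-HRP and 10 min with TMB substrate. After a stop solution, absorbance was read at 450 nm.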

[16] = target: Kinesin-like protein KIF11 (Homo sapiens, UniProt P52732); assay: Inhibition of recombinant human His-tagged Eg5 (1 to 368 residues) assessed as reduction in ATPase activity by […] based assay
Kinesin-like protein KIF11, sequence (P52732 whole entry, the tested form may be a part): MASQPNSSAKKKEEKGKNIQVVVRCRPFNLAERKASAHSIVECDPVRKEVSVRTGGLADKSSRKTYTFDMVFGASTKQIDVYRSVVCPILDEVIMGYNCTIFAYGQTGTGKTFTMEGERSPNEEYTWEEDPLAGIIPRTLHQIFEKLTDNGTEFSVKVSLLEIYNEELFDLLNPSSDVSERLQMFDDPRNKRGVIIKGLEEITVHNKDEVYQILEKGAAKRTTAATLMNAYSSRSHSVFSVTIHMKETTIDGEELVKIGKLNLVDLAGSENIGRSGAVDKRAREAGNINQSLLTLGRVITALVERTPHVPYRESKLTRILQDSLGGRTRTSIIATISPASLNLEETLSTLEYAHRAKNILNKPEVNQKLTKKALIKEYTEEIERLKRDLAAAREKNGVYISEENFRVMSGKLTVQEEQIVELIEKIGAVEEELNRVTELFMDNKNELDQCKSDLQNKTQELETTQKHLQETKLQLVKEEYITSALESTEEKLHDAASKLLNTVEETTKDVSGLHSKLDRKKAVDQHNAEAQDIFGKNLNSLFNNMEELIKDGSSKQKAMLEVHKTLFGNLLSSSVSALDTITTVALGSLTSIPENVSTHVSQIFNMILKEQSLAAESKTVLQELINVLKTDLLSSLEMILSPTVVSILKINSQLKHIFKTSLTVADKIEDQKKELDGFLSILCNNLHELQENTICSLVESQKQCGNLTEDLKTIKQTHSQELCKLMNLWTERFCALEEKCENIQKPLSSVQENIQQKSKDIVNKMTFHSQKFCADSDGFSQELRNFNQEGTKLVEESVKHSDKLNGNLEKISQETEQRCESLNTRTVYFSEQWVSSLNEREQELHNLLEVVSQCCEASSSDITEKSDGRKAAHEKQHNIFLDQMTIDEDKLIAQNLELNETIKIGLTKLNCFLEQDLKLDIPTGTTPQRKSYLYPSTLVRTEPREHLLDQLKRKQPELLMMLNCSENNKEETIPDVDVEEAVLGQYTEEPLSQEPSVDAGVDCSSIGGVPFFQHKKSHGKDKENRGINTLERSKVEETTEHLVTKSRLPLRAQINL

CC1=C(C(=O)c2ccccc2)C(c2cccc(O)c2)NC(=S)N1C (centres undefined)
IC50 [1]: 0.1 µM

CC1=C(C(=O)OCc2ccccc2)C(c2ccco2)NC(=O)N1 (centres undefined)
IC50 (MCF7): 55 µM
IC50 (HeLa): 40 µM

COc1cccc2c1C(=O)c1c(O)c3c(c(O)c1C2=O)C[C@@](O)(C(=O)CO)C[C@@H]3O[C@H]1C[C@H](N)[C@H](O)[C@H](C)O1 [DOXORUBICIN]
viability at 48 h, 0.39 ug [2]: 75.1%
viability at 48 h, 1.56 ug [3]: 64.7%
viability at 48 h, 6.25 ug [4]: 55.2%
viability at 48 h, 25 ug [5]: 43.6%
viability at 48 h, 100 ug [6]: 33.8%

CCOC(=O)C1=C(C)NC(=S)NC1c1cccc(O)c1 (centres undefined) [MONASTROL]
IC50 [1]: 20 µM
Activity (SNB-75 [7]): 29.56%
Activity (SNB-75 [8]): 29.18%
Activity (SNB-75 [9]): 41.26%
Activity (SNB-75 [10]): 22.58%
Activity (SNB-75 [11]): 4.72%
Activity (SNB-75 [12]): 15.54%
Activity (SNB-75 [13]): 2.32%
fold change (FC) (MDA-MB-435 [14]): 6.9
fold change (FC) (MDA-MB-435 [15]): 11.92
IC50 [16]: 20 µM
